Most compounds without a hit are left out; they make up all but 5.8% or so of the library.
GASC1 inh: inhibitors of human demethylase GASC-1 KDM4C; Q9H3R0; 96,000 tested, 0.15% active; GST-KDM4C 2-372, H3K9me3 peptide, LANCE TR-FRET; inhibition, % at 12.5 µM;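 active means mean replicate inhibition above about 25%, with at least 55% of replicates also reaching it, limit read from the data, passing the limit was not always enough; inconclusive means only one of those two conditions met; inactive means neither condition met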
Target sequence (Q9H3R0 2-372 limits assumed): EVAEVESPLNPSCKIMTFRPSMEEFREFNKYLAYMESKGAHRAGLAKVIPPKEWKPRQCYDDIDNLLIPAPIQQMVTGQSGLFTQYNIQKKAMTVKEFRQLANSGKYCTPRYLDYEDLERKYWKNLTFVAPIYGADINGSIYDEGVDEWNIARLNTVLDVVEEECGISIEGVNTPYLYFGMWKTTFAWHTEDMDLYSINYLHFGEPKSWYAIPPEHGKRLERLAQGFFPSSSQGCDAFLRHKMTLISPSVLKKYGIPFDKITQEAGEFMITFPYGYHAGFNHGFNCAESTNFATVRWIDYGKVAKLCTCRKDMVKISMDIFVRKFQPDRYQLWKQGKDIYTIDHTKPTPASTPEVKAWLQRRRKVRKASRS
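Assay system: GST-GASC-1 enzyme fragment 2-372 | Amount: 10 nM enzyme | Medium: HEPES buffer, pH 7.5, plus ascorbate | Reagent: H3K9me3 peptide substrate, Fe(II), 2-oxoglutarate | Doses: Single-point compound screen | Incubation: 30 min demethylation and 1 h detection at room temperature | Measured by: LANCE TR-FRET, excitation 340 nm, emissions 618 and 671 nm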
IDH1 mut inh: IDH1 R132H (human) inhibition; O75874; 70,000 tested, 0.18% active; IDH1 R132H reductase, diaphorase/resazurin fluorescence, 60 min; inhibition, % at 10 µM; AID 624101; in the data active means inhibition above about 34%; inconclusive means no clear call, values can overlap the other calls; inactive means below about 11%;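 further: 0% = DMSO and 100% = no enzyme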
Pf Dd2 growth: blocks growth of Plasmodium falciparum Dd2 parasites; P. falciparum Dd2 growth, SYBR Green, 72 h; hits give low values; activity change, % at 10 µM; 94,000 tested, 2.3% active; AID 1159554; in the data active means activity change below about -80%; inconclusive means no clear call, values can overlap the other calls
T cruzi growth-1: inhibitors of T. cruzi proliferation; T. cruzi beta-gal in NIH3T3, GalScreen luminescence, 90 h; inhibition, % at 8.34 µM; AID 624255; 77,000 tested, 5.9% active;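 active means mean inhibition above about 93%, with at least 55% of replicates each passing it, limit read from the data, passing the limit was not always enough; inconclusive means only one of those two conditions holds; inactive means neither condition holds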
T cruzi growth-2: blocks T. cruzi growth in NIH3T3 host cells; 5,600 tested, 72% active; AID 651739; inhibition, % at 8.35 µM; T. cruzi beta-gal in NIH3T3, GalScreen luminescence, 90 h; shares compounds with T cruzi growth-1;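 active means mean replicate inhibition above about 95% and at least 55% of replicates individually reaching it, limit read from the data; inconclusive means only one of the two criteria is met; inactive means neither criterion is met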
T cruzi growth-3: Trypanosoma cruzi proliferation inhibition; shares compounds with T cruzi growth-1; T. cruzi beta-gal in NIH3T3, GalScreen luminescence, 90 h; inhibition, % at 2.09 µM; 5,600 tested, 21% active; AID 651740;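 active means mean inhibition above about 95%, with at least 55% of replicates also reaching it, limit read from the data; inconclusive means meets just one of the two conditions; inactive means meets neither condition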;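 further: plate controls were neutral control median for no effect and positive control median for full effect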
3T3 cytotox: cytotoxicity in mouse NIH/3T3 fibroblasts; shares compounds with T cruzi growth-1; NIH/3T3 viability, CellTiter-Glo ATP luminescence, 90 h; cytotoxicity (signal decrease), % at 8.35 µM; 5,600 tested, 14% active; AID 651742;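 active means mean signal decrease across replicates above about 35% based on untreated-well scatter, with enough replicates individually passing, limit read from the data; inconclusive means no rule stated though some were filed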;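 further: 0% = median of neutral control wells and 100% = median of positive control wells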
3T3 cytotox 2: NIH/3T3 (mouse) viability loss. shares compounds with T cruzi growth-1. NIH/3T3 viability, CellTiter-Glo ATP luminescence, 90 h. inhibition, % at 24.9 µM. 5,600 tested, 56% active;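 active means mean loss of cell viability signal at or above a set limit, and enough replicates individually reaching it; inconclusive means meets only the mean limit or only the replicate share; inactive means meets neither condition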;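 further: 0% = median of neutral control wells and 100% = median of positive control wells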
* = called active by the depositor; ? = inconclusive; nt = no result shown.

SMILES	GASC1 inh	IDH1 mut inh	Pf Dd2 growth	T cruzi growth-1	T cruzi growth-2	T cruzi growth-3	3T3 cytotox	3T3 cytotox 2
CC(C)C(NC=O)C(=O)OCC(O)C(O)C(O)C(O)COC(=O)C(NC=O)C(C)C (stereo not given)	nt	0	nt	nt	nt	nt	nt	nt
COc1cccc(-c2ccc3c(c2)O[C@@H](CN(C)C(=O)C2CCCCC2)[C@H](C)CN([C@H](C)CO)S3(=O)=O)c1	0	nt	-69	105*	96*	36	29	91*
CCCNC(=O)N1[C@@H](CO)[C@H](c2ccccc2)[C@@H]1CNC(=O)c1ccccc1	-2	nt	-1	?	23	-15	0	-4
COc1ccccc1C#Cc1ccc2c(c1)O[C@@H](CN(C)Cc1ccncc1)[C@H](C)CN([C@H](C)CO)S2(=O)=O	1	0	?	121*	96*	97*	83*	105*
C[C@@H]1CN([C@H](C)CO)S(=O)(=O)c2ccc(-c3cccc(C#N)c3)cc2O[C@H]1CN(C)C	8	0	-18	110*	87	28	25	36*
OC[C@@H]1[C@H](c2ccc(-c3cccc(F)c3)cc2)[C@@H]2CN(CCC(F)(F)F)CCCCN12	0	nt	-11	91	nt	nt	nt	nt
O=C(N[C@H]1CC[C@@H](CCn2cc(-c3ccccc3F)nn2)O[C@H]1CO)c1ccc2c(c1)OCO2	-1	0	-57	112*	10	3	-2	22
COc1ccc(-c2ccc3c(c2)[C@@H]2[C@@H](CCN2C(=O)c2ccncc2)[C@H](CO)N3C)cc1	1	nt	-9	?	108*	42	-2	10
CN1c2ccc(-c3ccccc3F)cc2[C@@H]2[C@@H](CCN2C(=O)c2cccc(F)c2)[C@@H]1CO	-5	nt	-48	76	nt	nt	nt	nt
COc1cccc(S(=O)(=O)N[C@H]2CC[C@@H](CCNC(=O)Cc3ccncc3)O[C@H]2CO)c1	1	0	-5	106*	44	-9	-2	-4
O=C(CCCCCCC(=O)Nc1ccccc1O)N/N=C/c1ccc(O)c(F)c1	nt	-1	nt	nt	nt	nt	nt	nt
CCc1cc(C(=O)OC)c(NC(=S)Nc2cn(CC)nc2C(N)=O)s1	nt	0	nt	nt	nt	nt	nt	nt
C[C@@H]1CN([C@H](C)CO)S(=O)(=O)c2ccc(C#CC3CC3)cc2O[C@@H]1CN(C)C(=O)Nc1cc(F)ccc1F	-1	-1	-32	105*	109*	55	-15	-1
COc1ccc(NC(=O)Nc2ccc3c(c2)C(=O)N([C@@H](C)CO)C[C@H](C)[C@@H](CN(C)C(=O)Nc2ccc(F)cc2)OCCCC[C@H](C)O3)cc1	-2	nt	-49	109*	100*	62	5	-3
C[C@@H]1CN([C@@H](C)CO)C(=O)c2cc(NC(=O)NC3CCCCC3)ccc2O[C@@H](C)CCCCO[C@H]1CN(C)S(=O)(=O)c1ccc(F)cc1	1	2	-55	?	49	8	6	4
Cn1c(SCC(=O)n2c3c(c4ccccc42)CCCC3)nnc1-c1cccc([N+](=O)[O-])c1	nt	0	nt	nt	nt	nt	nt	nt
O=C(C[C@@H]1CC[C@@H]2[C@H](COC[C@H](O)CN2S(=O)(=O)c2ccccc2)O1)NCc1ccc(-c2ccccc2)cc1	-1	nt	-41	52	nt	nt	nt	nt
COc1cc(/C=N/NC(=O)CCCCCC(=O)NO)ccc1O	nt	-1	nt	nt	nt	nt	nt	nt
N#Cc1ccc(-c2ccc([C@H]3[C@H](CO)N4CCCCN(S(=O)(=O)c5ccccc5)C[C@@H]34)cc2)cc1	-1	nt	-36	116*	108*	55	51*	88*
COc1ccc(S(=O)(=O)Nc2cccc3c2O[C@@H](CN(C)Cc2ccc(C(=O)Nc4ccccc4N)cc2)[C@@H](C)CN([C@@H](C)CO)C3=O)cc1	0	nt	-45	?	89	83	-3	37*
CN1c2ccc(-c3cccc(F)c3)cc2[C@H]2[C@H](CCN2C(=O)C2CC2)[C@@H]1CO	10	nt	-8	117*	102*	64	-3	?
COc1cc(OC)c(NC(=O)CSc2ccccn2)cc1Cl	nt	0	nt	nt	nt	nt	nt	nt
O=C(NCC[C@@H]1CC[C@H](NS(=O)(=O)c2ccccc2F)[C@@H](CO)O1)c1ccc(F)cc1	0	0	9	104*	39	-2	3	1
C[C@H]1CN([C@@H](C)CO)S(=O)(=O)c2ccc(C3=CCCC3)cc2O[C@@H]1CN(C)Cc1ccncc1	0	nt	-23	117*	98*	?	45*	97*
COc1ccc(C#Cc2ccc([C@H]3[C@@H](CO)N4CCCCN(C(=O)Nc5ccccc5F)C[C@H]34)cc2)cc1	14	nt	-77	84	nt	nt	nt	nt
SMILES	GASC1 inh	IDH1 mut inh	Pf Dd2 growth	T cruzi growth-1	T cruzi growth-2	T cruzi growth-3	3T3 cytotox	3T3 cytotox 2
CN(C)C(=O)c1cccc(-c2ccc3c(c2)[C@@H]2[C@@H](CCN2C(=O)c2cnccn2)[C@H](CO)N3)c1	0	nt	-10	105*	97*	62	-22	-14
CCC(=O)N1CC[C@@H]2[C@H]1c1cc(-c3ccccc3F)ccc1N(C)[C@@H]2CO	1	nt	30	100*	104*	16	-10	9
Cc1ccc(S(=O)(=O)N(C)C[C@H]2OCCCC[C@H](C)Oc3ccc(NS(=O)(=O)c4ccc(Cl)cc4)cc3C(=O)N([C@H](C)CO)C[C@@H]2C)cc1	-1	nt	-16	97*	100*	119*	17	11
O=C(C[C@H]1CC[C@@H]2[C@H](COC[C@@H](O)CN2C(=O)c2ccncc2)O1)NC1CCC1	-1	nt	10	97*	-30	-32	-11	-14
CCN(CC(=O)Nc1cccc(C)c1)S(=O)(=O)c1ccc(Br)cc1	nt	1	nt	nt	nt	nt	nt	nt
Cc1ccc(S(=O)(=O)Nc2ccc3c(c2)C(=O)N([C@H](C)CO)C[C@H](C)[C@@H](CN(C)S(=O)(=O)c2ccc(Cl)cc2)OCCCC[C@H](C)O3)cc1	-2	5	-53	89	nt	nt	nt	nt
C[C@@H]1CN([C@@H](C)CO)S(=O)(=O)c2ccc(/C=C/c3ccccc3)cc2O[C@@H]1CN(C)Cc1ccccc1	-1	0	-7	100*	97*	110*	17	81*
CO[C@@H](CN(C)C(=O)Nc1ccc(Cl)cc1)[C@@H](C)CN(Cc1ccccc1Cl)[C@H](C)CO	-1	0	-46	111*	106*	64	28	31*
C[C@@H]1CN([C@@H](C)CO)C(=O)c2cccc(NC(=O)c3ccncc3)c2O[C@@H]1CN(C)Cc1ccc(Cl)c(Cl)c1	-2	-4	-18	97*	100*	84	-11	6
C[C@H]1CN([C@@H](C)CO)S(=O)(=O)c2ccc(-c3cccc(F)c3)cc2O[C@H]1CN(C)S(=O)(=O)c1ccc(F)cc1	0	nt	-54	118*	99*	108*	26	52*
